{"source": "ChEMBL document CHEMBL1134268", "about": "“Synthesis and biological evaluation of tropane-like 1-[2-[bis(4-fluorophenyl)methoxy]ethyl]-4-(3-phenylpropyl)piperazine (GBR 12909) analogues” (J Med Chem, 2001)", "key": {"[1]": {"biological_target": "T1, Muscarinic acetylcholine receptor M1 (Rattus norvegicus, UniProt P08482)", "T1 sequence (P08482 whole entry)": "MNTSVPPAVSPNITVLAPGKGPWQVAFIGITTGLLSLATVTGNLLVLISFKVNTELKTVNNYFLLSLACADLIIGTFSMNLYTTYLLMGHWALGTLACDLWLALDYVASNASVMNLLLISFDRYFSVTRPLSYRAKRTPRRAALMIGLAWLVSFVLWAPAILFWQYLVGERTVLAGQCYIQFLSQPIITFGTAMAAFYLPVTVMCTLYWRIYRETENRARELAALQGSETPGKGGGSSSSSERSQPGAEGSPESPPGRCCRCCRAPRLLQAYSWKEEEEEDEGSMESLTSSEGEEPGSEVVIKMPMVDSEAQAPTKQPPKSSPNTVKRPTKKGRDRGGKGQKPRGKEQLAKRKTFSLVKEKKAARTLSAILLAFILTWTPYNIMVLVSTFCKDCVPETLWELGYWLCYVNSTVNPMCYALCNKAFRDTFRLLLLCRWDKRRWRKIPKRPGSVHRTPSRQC", "assay": "Binding affinity against Muscarinic receptor from rat brain membranes using [3H]pirenzepine", "procedure,_shortened": "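Male Sprague-Dawley rat brain P2 membranes (without cerebellum and brainstem), 300 μg protein, with 5 nM [3H]pirenzepine and 5 mM MgCl2 in 50 mM Tris-HCl pH 7.4, for 60 min at 37 °C. Nonspecific binding was defined with 10 μM QNB. Nine ligand concentrations (1 nM-10 μM or 10 nM-100 μM) were tested.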"}, "Rattus norvegicus [2]": {"organism": "Rattus norvegicus", "assay": "Inhibition of 5-HT reuptake from whole rat brain minus cerebellum using [3H]5-HT"}, "Rattus norvegicus [3]": {"organism": "Rattus norvegicus", "assay": "Inhibition of Dopamine reuptake from rat caudate using [3H]DA", "format": "functional", "procedure,_shortened": "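Rat caudate synaptosomes were prepared by homogenization in ice-cold 10% sucrose, and the 1000g supernatant was used. Incubation was with 2 nM [3H]DA (final) in Krebs-phosphate buffer pH 7.4 containing ascorbic acid (1 mg/mL) and pargyline (50 μM), for 20 min at 25 °C. Nonspecific uptake was defined with 1 μM of a DAT inhibitor. Filtration was followed by counting of retained tritium.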"}, "[4]": {"biological_target": "Sodium-dependent serotonin transporter (Rattus norvegicus, UniProt P31652)", "sequence (P31652 whole entry)": "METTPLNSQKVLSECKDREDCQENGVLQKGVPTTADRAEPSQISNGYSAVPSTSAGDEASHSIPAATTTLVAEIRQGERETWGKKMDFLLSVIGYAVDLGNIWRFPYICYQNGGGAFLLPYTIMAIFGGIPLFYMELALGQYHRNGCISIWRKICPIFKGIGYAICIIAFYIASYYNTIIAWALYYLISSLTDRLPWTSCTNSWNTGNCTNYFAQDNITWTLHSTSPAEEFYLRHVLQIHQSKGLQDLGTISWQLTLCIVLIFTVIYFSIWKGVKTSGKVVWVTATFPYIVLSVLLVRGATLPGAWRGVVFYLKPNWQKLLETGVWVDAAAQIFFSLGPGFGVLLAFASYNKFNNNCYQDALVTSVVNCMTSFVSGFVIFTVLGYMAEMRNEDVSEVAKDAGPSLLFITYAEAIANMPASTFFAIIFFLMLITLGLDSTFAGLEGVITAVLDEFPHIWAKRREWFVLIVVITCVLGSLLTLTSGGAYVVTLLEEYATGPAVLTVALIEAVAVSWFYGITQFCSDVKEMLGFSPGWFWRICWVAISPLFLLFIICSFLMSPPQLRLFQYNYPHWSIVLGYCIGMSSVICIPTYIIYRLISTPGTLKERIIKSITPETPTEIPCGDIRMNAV", "assay": "Binding affinity against serotonin transporter using [125]RTI-55"}, "[5]": {"biological_target": "Monoamine transporters; serotonin & dopamine (Rattus norvegicus) (UniProt P31652+P23977)", "sequence (P23977 whole entry, looked up)": "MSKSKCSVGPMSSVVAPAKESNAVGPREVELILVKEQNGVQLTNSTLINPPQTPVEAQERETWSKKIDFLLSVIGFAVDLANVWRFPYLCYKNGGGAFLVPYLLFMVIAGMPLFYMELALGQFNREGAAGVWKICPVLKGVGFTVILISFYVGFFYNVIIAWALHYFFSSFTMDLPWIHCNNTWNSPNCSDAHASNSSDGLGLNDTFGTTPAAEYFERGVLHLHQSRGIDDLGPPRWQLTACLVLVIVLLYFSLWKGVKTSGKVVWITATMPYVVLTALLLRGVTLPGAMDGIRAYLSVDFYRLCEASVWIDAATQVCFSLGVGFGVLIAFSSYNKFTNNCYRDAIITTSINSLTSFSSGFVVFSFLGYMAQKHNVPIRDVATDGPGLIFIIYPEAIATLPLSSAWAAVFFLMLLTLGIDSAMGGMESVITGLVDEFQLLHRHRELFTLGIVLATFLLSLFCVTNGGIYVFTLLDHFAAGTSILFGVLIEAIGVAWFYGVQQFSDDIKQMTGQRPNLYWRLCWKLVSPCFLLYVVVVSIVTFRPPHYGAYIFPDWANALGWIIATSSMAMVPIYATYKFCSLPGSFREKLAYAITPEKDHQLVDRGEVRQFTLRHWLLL", "sequence (P31652 whole entry, looked up)": "as the sequence (P31652 whole entry) above", "assay": "Ratio of binding affinity against Dopamine to that of serotonin transporter", "format": "protein assay"}, "[6]": {"biological_target": "Sodium-dependent dopamine transporter (Rattus norvegicus, UniProt P23977)", "sequence (P23977 whole entry)": "as the sequence (P23977 whole entry, looked up) above", "assay": "Binding affinity against Dopamine transporter using [125]RTI-55"}}, "data": [{"compound": "CN1C2CCC1CC(=CCOC(c1ccccc1)c1ccccc1)C2", "values": [{"measurement": "Ki", "setting": "[1]", "value": 94, "unit": "nM"}, {"measurement": "Ki", "setting": "Rattus norvegicus [2]", "value": 8.1, "unit": "µM"}, {"measurement": "Ki", "setting": "Rattus norvegicus [3]", "value": 190, "unit": "nM"}, {"measurement": "Ki", "setting": "[4]", "value": 8.3, "unit": "µM"}, {"measurement": "Ratio", "setting": "[5]", "value": 64}]}, {"compound": "CN1[C@@H]2CC[C@H]1C[C@@H](CCNC(c1ccc(F)cc1)c1ccc(F)cc1)C2", "values": [{"measurement": "Ki", "setting": "[1]", "value": 630, "unit": "nM"}, {"measurement": "Ki", "setting": "Rattus norvegicus [2]", "value": 7.1, "unit": "µM"}, {"measurement": "Ki", "setting": "Rattus norvegicus [3]", "value": 160, "unit": "nM"}, {"measurement": "Ki", "setting": "[4]", "value": 30, "unit": "µM"}, {"measurement": "Ratio", "setting": "[5]", "value": 111}]}, {"compound": "CN1[C@@H]2CC[C@H]1C[C@@H](OC(c1ccccc1)c1ccccc1)C2", "note": "[BENZTROPINE]", "values": [{"measurement": "Ki", "setting": "Rattus norvegicus [2]", "value": 18.5, "unit": "µM"}, {"measurement": "Ki", "setting": "Rattus norvegicus [3]", "value": 130, "unit": "nM"}]}, {"compound": "Fc1ccc(C(OCC[C@H]2C[C@H]3CC[C@@H](C2)N3CCCc2ccccc2)c2ccc(F)cc2)cc1", "values": [{"measurement": "Ki", "setting": "[1]", "value": 170, "unit": "nM"}, {"measurement": "Ki", "setting": "Rattus norvegicus [2]", "value": 0.43, "unit": "µM"}, {"measurement": "Ki", "setting": "Rattus norvegicus [3]", "value": 78, "unit": "nM"}, {"measurement": "Ki", "setting": "[6]", "value": 19, "unit": "µM"}, {"measurement": "Ki", "setting": "[4]", "value": 0.079, "unit": "µM"}, {"measurement": "Ratio", "setting": "[5]", "value": 4}]}, {"compound": "CN1C2CCC1CC(=CC(=O)NC(c1ccccc1)c1ccccc1)C2", "values": [{"measurement": "Ki", "setting": "[1]", "value": 1700, "unit": "nM"}, {"measurement": "Ki", "setting": "Rattus norvegicus [2]", "value": 60, "unit": "µM"}, {"measurement": "Ki", "setting": "Rattus norvegicus [3]", "value": 880, "unit": "nM"}, {"measurement": "Ki", "setting": "[6]", "value": 2.3, "unit": "µM"}, {"measurement": "Ki", "setting": "[4]", "value": 78, "unit": "µM"}, {"measurement": "Ratio", "setting": "[5]", "value": 34}]}, {"compound": "CN1C2CCC1CC(CCNC(c1ccccc1)c1ccccc1)C2", "note": "(stereo not drawn)", "values": [{"measurement": "Ki", "setting": "[1]", "value": 340, "unit": "nM"}, {"measurement": "Ki", "setting": "Rattus norvegicus [2]", "value": 14, "unit": "µM"}, {"measurement": "Ki", "setting": "Rattus norvegicus [3]", "value": 1100, "unit": "nM"}, {"measurement": "Ki", "setting": "[6]", "value": 3.8, "unit": "µM"}, {"measurement": "Ki", "setting": "[4]", "value": 43, "unit": "µM"}, {"measurement": "Ratio", "setting": "[5]", "value": 11}]}, {"compound": "CN1C2CCC1CC(=CCOC(c1ccc(F)cc1)c1ccc(F)cc1)C2", "values": [{"measurement": "Ki", "setting": "[1]", "value": 200, "unit": "nM"}, {"measurement": "Ki", "setting": "Rattus norvegicus [2]", "value": 5, "unit": "µM"}, {"measurement": "Ki", "setting": "Rattus norvegicus [3]", "value": 35, "unit": "nM"}, {"measurement": "Ki", "setting": "[6]", "value": 19, "unit": "µM"}, {"measurement": "Ki", "setting": "[4]", "value": 3.6, "unit": "µM"}, {"measurement": "Ratio", "setting": "[5]", "value": 189}]}, {"compound": "CN1C2CCC1CC(CC(=O)NC(c1ccc(F)cc1)c1ccc(F)cc1)C2", "note": "(stereo not drawn)", "values": [{"measurement": "Ki", "setting": "[1]", "value": 1200, "unit": "nM"}, {"measurement": "Ki", "setting": "Rattus norvegicus [2]", "value": 60, "unit": "µM"}, {"measurement": "Ki", "setting": "Rattus norvegicus [3]", "value": 1800, "unit": "nM"}, {"measurement": "Ki", "setting": "[6]", "value": 3.4, "unit": "µM"}, {"measurement": "Ki", "setting": "[4]", "value": 69, "unit": "µM"}, {"measurement": "Ratio", "setting": "[5]", "value": 20}]}, {"compound": "c1ccc(CCCN2CCN(CCOC(c3ccccc3)c3ccccc3)CC2)cc1", "values": [{"measurement": "Ki", "setting": "Rattus norvegicus [2]", "value": 0.29, "unit": "µM"}, {"measurement": "Ki", "setting": "Rattus norvegicus [3]", "value": 3.7, "unit": "nM"}]}, {"compound": "c1ccc(CCCN2[C@@H]3CC[C@H]2C[C@@H](CCOC(c2ccccc2)c2ccccc2)C3)cc1", "values": [{"measurement": "Ki", "setting": "[1]", "value": 78, "unit": "nM"}, {"measurement": "Ki", "setting": "Rattus norvegicus [2]", "value": 0.57, "unit": "µM"}, {"measurement": "Ki", "setting": "Rattus norvegicus [3]", "value": 120, "unit": "nM"}, {"measurement": "Ki", "setting": "[6]", "value": 28, "unit": "µM"}, {"measurement": "Ki", "setting": "[4]", "value": 0.17, "unit": "µM"}, {"measurement": "Ratio", "setting": "[5]", "value": 6}]}, {"compound": "Fc1ccc(C(OCCN2CCN(CCCc3ccccc3)CC2)c2ccc(F)cc2)cc1", "note": "[VANOXERINE]", "values": [{"measurement": "Ki", "setting": "Rattus norvegicus [2]", "value": 0.073, "unit": "µM"}, {"measurement": "Ki", "setting": "Rattus norvegicus [3]", "value": 4.3, "unit": "nM"}]}, {"compound": "CN1C2CCC1CC(CCOC(c1ccc(F)cc1)c1ccc(F)cc1)C2", "note": "(stereo not drawn)", "values": [{"measurement": "Ki", "setting": "[1]", "value": 130, "unit": "nM"}, {"measurement": "Ki", "setting": "Rattus norvegicus [3]", "value": 80, "unit": "nM"}, {"measurement": "Ki", "setting": "[6]", "value": 52, "unit": "µM"}, {"measurement": "Ki", "setting": "[4]", "value": 4.1, "unit": "µM"}, {"measurement": "Ratio", "setting": "[5]", "value": 79}]}, {"compound": "CN1[C@@H]2CC[C@H]1C[C@@H](CC(=O)NC(c1ccccc1)c1ccccc1)C2", "values": [{"measurement": "Ki", "setting": "[1]", "value": 1200, "unit": "nM"}, {"measurement": "Ki", "setting": "Rattus norvegicus [2]", "value": 100, "unit": "µM"}, {"measurement": "Ki", "setting": "Rattus norvegicus [3]", "value": 7900, "unit": "nM"}, {"measurement": "Ki", "setting": "[6]", "value": 30, "unit": "µM"}, {"measurement": "Ki", "setting": "[4]", "value": 120, "unit": "µM"}, {"measurement": "Ratio", "setting": "[5]", "value": 4}]}, {"compound": "CN1C2CCC1CC(=CC(=O)NC(c1ccc(F)cc1)c1ccc(F)cc1)C2", "values": [{"measurement": "Ki", "setting": "[1]", "value": 2500, "unit": "nM"}, {"measurement": "Ki", "setting": "Rattus norvegicus [2]", "value": 17, "unit": "µM"}, {"measurement": "Ki", "setting": "Rattus norvegicus [3]", "value": 240, "unit": "nM"}, {"measurement": "Ki", "setting": "[4]", "value": 19, "unit": "µM"}, {"measurement": "Ratio", "setting": "[5]", "value": 38}]}, {"compound": "CN1[C@@H]2CC[C@H]1C[C@@H](CCOC(c1ccccc1)c1ccccc1)C2", "values": [{"measurement": "Ki", "setting": "[1]", "value": 56, "unit": "nM"}, {"measurement": "Ki", "setting": "Rattus norvegicus [2]", "value": 12, "unit": "µM"}, {"measurement": "Ki", "setting": "Rattus norvegicus [3]", "value": 260, "unit": "nM"}, {"measurement": "Ki", "setting": "[4]", "value": 15, "unit": "µM"}, {"measurement": "Ratio", "setting": "[5]", "value": 54}]}]}
